These results are taken from ChEMBL document CHEMBL1629684, “Effects of ravuconazole treatment on parasite load and immune response in dogs experimentally infected with Trypanosoma cruzi” (Antimicrob Agents Chemother, 2010).

Data set [1] concerns Canis familiaris. Kind of data set: Immunostimulatory activity in mongrel dog infected with Trypanosoma cruzi Berenice-78 assessed as reduction in INFgamma production in right atrium at 7 mg/kg, po BID after 180 days by semiquantitative RT-PCR. Format: functional, organism-based. The conditions noted are these: Canis lupus familiaris, Cardiac atrium. Also on record: dose 7 mg/kg. A digest of the protocol: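 Dogs were euthanized 6 months after the end of treatment. RNA was extracted from the right atrium with acid guanidinium thiocyanate-phenol-chloroform. One microgram was DNase treated and reverse transcribed with oligo(dT) for 1 h at 42°C. IFN-γ or IL-10 cDNA was amplified with 1.5 mM MgCl2: 94°C 5 min, n cycles of 94/57/72°C, final extension 72°C 6 min. Expression was scored semiquantitatively against infected untreated and noninfected dogs.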

Data set [2] concerns Trypanosoma cruzi. Kind of data set: Antimicrobial activity against Trypanosoma cruzi Berenice-78 infected in mongrel dog assessed as survival of dog at 7 mg/kg, po BID started 12 to 22 days postinfection measured after 1 day. In kind it is functional. Put shortly: (§1)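 Four-month-old mongrel dogs (five per group) received 2.0 × 10^3 Y or Berenice-78 bloodstream trypomastigotes/kg. Oral dosing began 12–22 days postinfection, when parasitemia was detected by fresh blood examination: 12 mg/kg q12h for 90 days, or 7 mg/kg q12h for 60 days. Ear-vein blood was checked from day 10. Mortality was expressed as the cumulative percentage of dead animals.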

For data set [3], the system named is Canis familiaris. Kind of data set: Toxicity in mongrel dog infected with Trypanosoma cruzi Berenice-78 assessed as weight loss at 12 mg/kg, po BID for 90 days started 12 to 22 days postinfection measured after 6 months. Format: organism-based, Canis lupus familiaris. Also on record: dose 12 mg/kg, route oral. The conditions noted are these: in vivo, 4383 h. Put shortly: (§2)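 Body weight gain, in kg, was recorded for infected dogs 1 day and 6 months after the end of oral b.i.d. treatment. Treated animals were compared with infected untreated and noninfected control groups.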

The subject of data set [4] is Trypanosoma cruzi. Kind of data set: Antimicrobial activity against Trypanosoma cruzi Y infected in mongrel dog assessed as suppression of microbial proliferation at 12 mg/kg, po BID started 12 to 22 days postinfection measured after 1 day. Details: dose 12 mg/kg. Format: functional, organism-based. A digest of the protocol:
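Mongrel dogs, 4 months old, dewormed and vaccinated, were inoculated with 2.0 × 10^3 bloodstream trypomastigotes/kg. Oral b.i.d. (q12h) dosing began 12 to 22 days postinfection, once parasitemia appeared. Dosing ran 90 days at 12 mg/kg and 60 days at 7 mg/kg, with 5 dogs per group. Parasitemia was read by fresh-blood examination of marginal ear vein blood from day 10 of infection until parasites were undetectable.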

Data set [5] deals with Canis familiaris. The experiment in a line: Immunostimulatory activity in mongrel dog infected with Trypanosoma cruzi Berenice-78 assessed as production of antibody IgG at 12 mg/kg, po BID for 90 days measured up to 30 days by ELISA. In kind it is functional, organism-based. Also on record: dose 12 mg/kg. The following applies: Canis lupus familiaris. A digest of the protocol: (§3)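 Serum was taken before inoculation and then monthly until 6 months posttreatment, and stored at −80°C. ELISA plates were coated with alkaline extract of Y-strain parasites grown to exponential phase in LIT medium. Bound total IgG or IgG2 was detected with peroxidase-labeled anti-dog conjugates and read at 490 nm. Cutoff was the mean absorbance of 10 uninfected dogs plus 2 SD.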

In data set [6] the test system is Trypanosoma cruzi. The experiment in a line: Antimicrobial activity against Trypanosoma cruzi Berenice-78 infected in mongrel dog assessed as parasite level in blood of dog at 7 mg/kg, po BID started 12 to 22 days postinfection measured after 30 days by PCR analysis. Format: functional. A digest of the protocol:
(§4)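 Blood PCR for T. cruzi on treated dogs (n = 5 per group) at 1 and 6 months posttreatment. Each reaction took 2 μl blood DNA template in Tris-HCl pH 9.0, 75 mM KCl, 3.5 mM MgCl2 and 0.2 mM dNTPs. Cycling was 95°C 5 min, then 2 cycles annealing at 30°C, 33 cycles at 40°C, and 72°C 5 min. Products were run on 6% polyacrylamide and silver stained. Reported as rate of positive animals.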

Data set [7] in a line: Half life in mongrel dog. The following applies: in vivo. Format: ADME, organism-based, Canis lupus familiaris.
Data set [8] has as its system Trypanosoma cruzi. The experiment in a line: Antimicrobial activity against Trypanosoma cruzi Berenice-78 infected in mongrel dog assessed as parasite level in blood of dog at 12 mg/kg, po BID started 12 to 22 days postinfection measured after 6 months by PCR analysis. Format: functional. Put shortly: as §4
A short description of data set [9]: Half life in po dosed human. In kind it is ADME, organism-based. The following applies: in vivo.
Data set [10] has as its system Canis familiaris. The experiment in a line: Toxicity in mongrel dog infected with Trypanosoma cruzi Y assessed as weight loss at 12 mg/kg, po BID for 90 days started 12 to 22 days postinfection measured after 6 months. Format: organism-based, Canis lupus familiaris. Details: dose 12 mg/kg, route oral. The following applies: in vivo, 4383 h. Put shortly:
as §2

The subject of data set [11] is Trypanosoma cruzi. Kind of data set: Antitrypanosomal activity against Trypanosoma cruzi Y infected in mongrel dog assessed as reduction in parasite-induced intrafascicular collagen deposition in right atrium at 12 mg/kg, po BID after 180 days. The following applies: Cardiac atrium.
Data set [12] in a line: Half life in human. The conditions noted are these: in vivo. Format: ADME, organism-based.
Data set [13] relates to Canis familiaris. The experiment in a line: Immunostimulatory activity in mongrel dog infected with Trypanosoma cruzi Berenice-78 assessed as production of antibody IgG at 7 mg/kg, po BID for 90 days measured up to 30 days by ELISA. Also on record: dose 7 mg/kg. The conditions noted are these: Canis lupus familiaris. Format: functional, organism-based. Put shortly: as §3

Data set [14] relates to Trypanosoma cruzi. The experiment in a line: Antimicrobial activity against Trypanosoma cruzi Y infected in mongrel dog assessed as survival of dog at 7 mg/kg, po BID started 12 to 22 days postinfection measured after 1 day. Format: functional. Put shortly:
as §1

The subject of data set [15] is Trypanosoma cruzi. The experiment in a line: Antitrypanosomal activity against Trypanosoma cruzi Berenice-78 infected in mongrel dog assessed as reduction in parasite-induced intrafascicular collagen deposition in right atrium at 12 mg/kg, po BID after 180 days […]. The following applies: Cardiac atrium. Also on record: dose 12 mg/kg. Format: functional, organism-based.

The source made the active and inactive calls.

In the case of `C[C@@H](c1nc(-c2ccc(C#N)cc2)cs1)[C@](O)(Cn1cncn1)c1ccc(F)cc1F` [RAVUCONAZOLE], the result in the data set on Canis familiaris [1], with Canis familiaris [5], in the data set with Trypanosoma cruzi [11], in the data set with Canis familiaris [13] and in the data set on Trypanosoma cruzi [15] was Active. In addition, the Activity in the data set with Trypanosoma cruzi [2] is 100%; in the data set on Canis familiaris [3] it was “Non-toxic”; in the data set on Trypanosoma cruzi [4], “Non-toxic”; with Trypanosoma cruzi [6] it was 60%; in the data set with Trypanosoma cruzi [8] it was 80%; in the data set on Canis familiaris [10], “Non-toxic”. The Activity in the data set on Trypanosoma cruzi [14] came to 100%. Further, the half-life in data set [7] is 8.8 h; in data set [9], not below 120 h; in [12], 96 h.
